Bioassay records from PubChem BioAssay.
Shown are actives, neighbours in structure and some others; about 4.4% of the full set was active somewhere.
EBI2 block – EBI2 (human) antagonism; EBI2 beta-arrestin recruitment, luminescence, 7a,25-OHC stimulated; inhibition, % at 5 µM; 0.81% of 360,000 active; AID 651636; in the data active = inhibition above about 38%;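 also: enzyme fragment complementation signal reports receptor beta-arrestin coupling in cells; 0% = agonist plus DMSO wells and 100% = wells without agonist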
Target sequence (P32249 whole entry, looked up, the tested form may be a part): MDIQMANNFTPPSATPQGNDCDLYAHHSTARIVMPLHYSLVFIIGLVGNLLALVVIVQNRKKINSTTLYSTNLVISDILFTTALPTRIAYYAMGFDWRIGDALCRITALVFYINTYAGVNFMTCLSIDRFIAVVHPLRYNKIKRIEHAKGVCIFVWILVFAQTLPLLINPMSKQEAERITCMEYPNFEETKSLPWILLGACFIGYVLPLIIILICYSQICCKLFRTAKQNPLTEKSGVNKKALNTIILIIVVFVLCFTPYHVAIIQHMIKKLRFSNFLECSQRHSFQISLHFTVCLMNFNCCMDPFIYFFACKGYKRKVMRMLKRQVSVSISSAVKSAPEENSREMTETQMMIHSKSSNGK
NR3A LBD binder – NR3A (human) ligand-binding domain modulation; Tm shift relative to glycine control, % at 25 µM; 2.5% of 340,000 active; NR3A LBD differential scanning fluorimetry, Tm shift; 0% = protein alone, 100% = glycine-bound protein;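 active = melting temperature shift of at least 10% of the positive control shift, at one fixed dose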
SENP1 FRET inh – SENP1 (human) catalytic domain inhibition; Q9P0U3; recombinant SENP1 catalytic domain, CyPet-SUMO1-YPet FRET cleavage; inhibition, % at 10 µM; 0.21% of 360,000 active; AID 624204;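 active = inhibition at least 30% at 10 µM, raw YFP signal under a set limit, fluorescence ratio 0.5 to 1.5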;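 also: 0% = enzyme with DMSO and 100% = no enzyme wells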
Target sequence (Q9P0U3 419-644 limits assumed): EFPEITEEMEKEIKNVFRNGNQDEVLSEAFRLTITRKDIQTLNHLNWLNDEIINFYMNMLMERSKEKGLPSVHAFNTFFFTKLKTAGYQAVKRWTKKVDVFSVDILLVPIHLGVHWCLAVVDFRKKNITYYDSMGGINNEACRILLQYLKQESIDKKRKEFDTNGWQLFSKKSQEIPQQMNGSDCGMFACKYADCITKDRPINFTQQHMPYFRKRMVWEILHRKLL
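Test system: recombinant human SENP1 catalytic domain, His6-tagged / Medium: pH 8 Tris buffer with EDTA, NaCl, BME, BSA, NP40, catalase / Also added: SUMO1 FRET substrate flanked by Cypet and Ypet, 25 nM / Times: 50 min reaction at room temperature / Signal: FRET, CFP and YFP emission / Control set: no-enzyme low control and enzyme-plus-DMSO high control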
MPTP inh – blocks calcium-induced mitochondrial swelling; AID 602449; isolated mouse mitochondria, Ca2+ swelling absorbance, 30 min; 1.4% of 360,000 active; inhibition, % at 10 µM;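 active = inhibition of 50% or more, scaled per plate between neutral and stimulator controls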;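 also: 0% = DMSO wells given calcium and 100% = 1 mM EGTA wells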
Rh123 counter – membrane potential counter-screen of mitochondrial pore inhibitors; shares compounds with MPTP inh; isolated mitochondria, Rhodamine 123 fluorescence; inhibition, % at 10 µM; 78% of 5,000 active; AID 624504; in the data active = inhibition above about 22%;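 also: 0% = DMSO vehicle and 100% = positive control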
MPTP abs DR – MPTP inhibition, dose response swelling confirmation. shares compounds with MPTP inh. isolated mitochondria swelling, absorbance. IC50, µM. 58% of 780 active. AID 651561; in the data active = IC50 below about 20 µM
MPTP counter DR – counter-screen for mitochondrial permeability transition pore inhibitors, dose response | shares compounds with MPTP inh | isolated mitochondria counterscreen, fluorescence read-out | IC50, µM | 49% of 780 active; in the data active = IC50 below about 80 µM
* marks the source's active call; other numbers are inactive results; / = no result shown.

SMILES	EBI2 block	NR3A LBD binder	SENP1 FRET inh	MPTP inh	Rh123 counter	others
Cc1nn(C)c(Cl)c1NC(=O)OCc1ccc(Cl)cc1Cl	2	-3	1	87*	92*
O=C(C=P(c1ccccc1)(c1ccccc1)c1ccccc1)c1ccccc1-c1ccccc1C(=O)C=P(c1ccccc1)(c1ccccc1)c1ccccc1	3	1	1	94*	99*
NS(=O)(=O)c1cccc(NS(=O)(=O)c2ccc(/C=C/C(=O)OCC(=O)c3ccccc3)cc2)c1	3	2	1	60*	27*
CCC(C(=O)NC1CCCC1)N(C(=O)Cn1nnc(-c2ccc(C)o2)n1)c1ccc(F)cc1 (stereo not drawn)	9	0	1	0	/
O=C(COc1cc(Cl)c(Cl)cc1Cl)Nc1ccncc1	4	545*	3	76*	88*
Cc1nc2ccc(S(=O)(=O)N(C)CC(=O)NCc3ccc4c(c3)OCO4)cc2s1	2	5	3	4	/
Clc1ccccc1CN1CCN(/N=C/C=C/c2ccco2)CC1	3	0	-1	1	/
COc1ccc(N2CCN(C(=O)CNC(=O)Cc3ccccc3)CC2)cc1	-4	-1	-1	0	/
Cc1cc(CN2CCCC(C(=O)Nc3cccc(-n4cccn4)c3)C2)cc(C)c1O (stereo not drawn)	-4	-1	-2	70*	85*
Cc1nn(-c2ccccc2)c(Cl)c1/C=N/NC(=O)c1[nH]ncc1Br	-54	3	-2	0	/
Cn1c(=O)cc(OCCCC(=O)Nc2cccc(Cl)c2)c2ccccc21	-4	/	1	0	/
Cc1cccnc1NC(=S)Nc1ccc(Cl)c(Cl)c1	1	-12	-2	90*	97*
CC(=O)c1sc(Nc2nc3ccc(F)cc3s2)nc1C	1	1	-20	71*	63*
CCCCNC(=O)C1CCC(CNS(=O)(=O)c2c(C)cc(C)cc2C)CC1 (stereo not drawn)	10	-1	-1	-1	/
Cc1ccc(N2CN(Cc3ccco3)CNC2=S)c(C)c1	-5	0	3	0	/
CC[C@H](C)[C@@H](C(=O)NCCCCCCCCCCC(=O)N1CCNCC1)n1cc(CCCCN=C(N)N)nn1	-4	2	4	2	/
Cc1ccc(NC(=O)CCNS(=O)(=O)c2ccc(OC(F)(F)F)cc2)c(O)c1	-1	-3	1	3	/
CCOC(=O)c1cn(Cc2cccc(Cl)c2)c2cc(C)nn2c1=O	-8	1	-1	0	/
COc1cc(CNCCc2ccc(S(N)(=O)=O)cc2)ccc1OCc1ccc(Cl)cc1	-18	-5	1	50*	7	MPTP abs DR=3.9*;MPTP counter DR=15*
CN(N=Cc1ccc([N+](=O)[O-])cc1)c1ccccn1	-9	/	2	0	/
O=C(/C=C/c1ccccc1Cl)Nc1ccc2c(c1)C(=O)NC2=O	-2	7	-3	0	/
O=C(NC(NC(=S)Nc1cc(Cl)ccc1Cl)C(Cl)(Cl)Cl)c1ccco1 (stereo not drawn)	-11	14*	4	82*	73*
Cc1cccc(N=Cc2[nH]c3ccc(Br)c(Cl)c3c2O)c1	19	4	-1	97*	0	MPTP abs DR=7.9*;MPTP counter DR=<2.5*
O=C(Nc1ncc([N+](=O)[O-])s1)c1cccc([N+](=O)[O-])c1	-7	-8	-66	56*	79*
Cc1cc(C)cc(OCC(=O)N2N=C(C(F)(F)F)CC2(O)C(C)(C)C)c1 (stereo not drawn)	11	-5	-1	57*	43*
SMILES	EBI2 block	NR3A LBD binder	SENP1 FRET inh	MPTP inh	Rh123 counter	others
COc1ccc(-c2ccc(C(=O)Nc3ccc(NC(C)=O)cc3)c3occc23)c(C)c1	-40	/	1	1	/
O=C(Nc1ccc(NS(=O)(=O)c2ccccc2)cc1)c1ccccc1	11	-6	1	4	/
Cc1ccc(NC(=O)[C@@H]2CCCN2C(=O)[C@@H]2Cc3ccccc3CN2)c(C)c1	-2	-2	1	2	/
O=C(Nc1nc2ccc([N+](=O)[O-])cc2s1)c1c(F)cccc1F	-7	0	-79	0	/
CCCCCC[n+]1ccccc1/C=C/c1ccc(N(C)C)cc1	6	/	31	58*	103*
c1coc(CN(Cc2ccco2)c2ncnc3c2oc2ccccc23)c1	21	0	-3	83*	67*
O=C1CCCCCN1CP(=O)(O)CN1CCCCCC1=O	3	1	0	2	/
COc1cc(OC)cc(-c2c(Sc3ccccc3)c3cc(-c4ccc(OC)c(OC)c4)ccc3n2C)c1	7	/	1	2	/
Cc1cccc(/C=C/c2onc(C)c2[N+](=O)[O-])n1	/	1	/	/	/
COc1ccc(NC(=O)Nc2cccc3[nH]c([C@@H]4O[C@H](CO)[C@@H](O)[C@H](O)[C@H]4O)nc23)cc1OC1CCCC1	1	/	4	0	/
CC(=O)c1cccc(N=c2scc(-c3ccc(S(=O)(=O)N4CCOCC4)cc3)n2CCO)c1	7	-3	3	97*	87*
Cc1cc(Nc2ccc(F)c(F)c2)nc(-c2ccccc2O)n1	20	23*	-1	90*	60*
Cn1nc(C(C)(C)C)c([N+](=O)[O-])c1C(=O)Nc1ccc(Br)cc1	9	-2	-1	80*	93*
O=C(O)CCC(=O)Nc1ccc2c(c1)oc1ccccc12	-8	1	0	-2	/
O=C(NC(=S)Nc1cc(-c2nc3ccccc3[nH]2)ccc1Cl)c1ccc2c(c1)OCO2	0	18*	-1	57*	39*
COc1ccccc1C(=O)NNC(=O)CN(C)S(=O)(=O)c1ccc(Cl)cc1	5	/	0	0	/
COc1ccccc1NS(=O)(=O)c1ccc(N/N=C/c2ccccc2OCC(=O)O)c([N+](=O)[O-])c1	9	4	5	5	/
COC(=O)C1CCN(Cc2cn(-c3ccccc3)nc2-c2ccc3c(c2)OCO3)CC1	-1	-1	-1	1	/
Cc1c(Cl)cccc1NC(=S)N1CCCN(Cc2ccc(F)cc2)C1	5	0	0	48	/
N#C/C(=C/c1ccc(Sc2nc3ccccc3[nH]2)o1)c1ccccc1F	15	-1	-4	96*	83*
COC(=O)c1ccc(NC(=O)Nc2cccc(F)c2)cc1	-4	30*	-1	85*	87*
NC1=C([N+](=O)[O-])C(c2ccc3c(c2)OCO3)C2=C(CCCC2=O)O1 (stereo not drawn)	-17	1	-1	2	/
Cc1cc(N/N=C/c2ccc(N(C)C)cc2)nc(NCc2ccccc2)n1	12	-8	-28	60*	56*
CC(O)C(NS(=O)(=O)c1ccc(Cl)cc1)C(=O)OCC(=O)c1c[nH]c2ccccc12 (stereo not drawn)	-6	2	-5	6	/
N#Cc1cccc(NS(=O)(=O)c2ccc(S(=O)(=O)N3CCOCC3)cc2)c1	-5	1	0	-1	/
